Experimental data published in ChEMBL document CHEMBL3804769, “Antibacterial Diamines Targeting Bacterial Membranes” (J Med Chem, 2016).
Active and inactive are the calls of the source. No cut-off for these calls is given here.

Tests used:
Staphylococcus aureus [1] = test: Antibacterial activity against methicillin-resistant Staphylococcus aureus clinical isolate 10082B SPA type 1 after 24 hrs by microbroth dilution method; format: functional
Outline: (§1)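 MRSA isolates from ICU surfaces, stored at −80 °C and grown in Mueller-Hinton broth. Overnight cultures diluted and added to serially diluted compound at ~10⁵ CFU/mL, broth microdilution. Plates incubated 24 h at 37 °C, growth read as absorbance at 620 nm. MIC99 taken as the lowest concentration giving complete growth inhibition.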

Staphylococcus aureus [2] = test: Antibacterial activity against methicillin-resistant Staphylococcus aureus clinical isolate 30253CA SPA type 7 after 24 hrs by microbroth dilution method; format: functional; outline: as §1
Staphylococcus aureus [3] = test: Bactericidal activity against Staphylococcus aureus RN4220 ATCC 35556 in exponential-phase assessed as reduction in bacterial burden at 4 times MIC99 after 2 to 6 hrs by time-kill assay; format: functional, organism-based
Outline: (§2)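 Overnight cultures washed and resuspended in PBS, then diluted 100-fold into LB (exponential-phase model) or into 1% PBS (stationary-phase model). Test agent added at 4× MIC99. Incubated at 37 °C with shaking at 200 rpm. CFU counted on LB agar at 0, 2, 4 and 6 h.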

Pseudomonas aeruginosa [4] = test: Bactericidal activity against Pseudomonas aeruginosa PAO1 ATCC 47085 in exponential-phase assessed as reduction in bacterial burden at 4 times MIC99 upto 6 hrs by time-kill assay; format: functional; outline: as §2
Pseudomonas aeruginosa [5] = test: Bactericidal activity against Pseudomonas aeruginosa PAO1 ATCC 47085 in stationary-phase assessed as reduction in bacterial burden at 4 times MIC99 after 4 hrs by time-kill assay; format: functional, organism-based; outline: as §2
[6] = Selectivity index, ratio of CC50 for HEK293T/17 cells to MIC99 for methicillin-resistant Staphylococcus aureus clinical isolate
[7] = Selectivity index, ratio of CC50 for human A549 cells to MIC99 for methicillin-resistant Staphylococcus aureus clinical isolate
Staphylococcus aureus [8] = test: Antibacterial activity against Staphylococcus aureus RN4220 ATCC 35556 in exponential-phase assessed as cytoplasmic membrane depolarization at 1 to 4 times MIC99 by fluorescent probe DiSC3-5 based fluorophotometric analysis; format: functional, organism-based
Outline: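 Log-phase cells (OD600 ~0.7) washed and resuspended to OD600 0.05 in 5 mM HEPES pH 7.2 with 5 mM glucose and 100 mM KCl. Loaded with 0.4 μM DiSC3-5 in the dark until fluorescence fell stably by about 90%. Compound added at 4× or 1× MIC99 and fluorescence recorded continuously at 25 °C (ex 622/em 670 nm). 2,4-Dinitrophenol as positive control. Three independent experiments.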

Pseudomonas aeruginosa [9] = test: Antibacterial activity against Pseudomonas aeruginosa PAO1 ATCC 47085 in early exponential-phase assessed as membrane damage at 2 times MIC99 after 15 mins by transmission electron microscopy; format: functional, organism-based
Outline: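 Cells grown in LB to early exponential phase (OD600 ~0.4). Exposed to 2× MIC99 for 15–60 min, washed twice in phosphate buffer, fixed in 2.5% glutaraldehyde, then imaged by transmission electron microscopy.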

Staphylococcus aureus [10] = test: Potentiation of kanamycin-induced antibacterial activity against Staphylococcus aureus RN4220 ATCC 35556 assessed as reduction in kanamycin MIC99 at 0.5 times MIC99 after 24 hrs by checkerboard assay relative to control; format: functional
Outline: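 Checkerboard assay: compound serially diluted along one axis of a 96-well plate and antibiotic along the other, in LB. Each well inoculated with 2 × 10⁴ CFU and incubated 24 h at 37 °C. ΣFIC = FIC A + FIC B, where each FIC is the combination MIC99 divided by the MIC99 of that drug alone.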

Cl.Cl.S=C(NCCCNCCCCCNCCCNC(=S)NCC(c1ccccc1)c1ccccc1)NCC(c1ccccc1)c1ccccc1
MIC99 (Staphylococcus aureus [1]): 1 µg/mL
MIC99 (Staphylococcus aureus [2]): 1 µg/mL
Activity (Staphylococcus aureus [3]): Active
Activity (Pseudomonas aeruginosa [4]): 4 deltalog10CFU/ml
Activity (Pseudomonas aeruginosa [5]): Active
Selectivity Index [6]: 32
Selectivity Index [7]: 64
Activity (Staphylococcus aureus [8]): Active
Activity (Pseudomonas aeruginosa [9]): Active
fold change (FC) (Staphylococcus aureus [10]): 8
